Source: ChEMBL document CHEMBL1128389, “Thiadiazole derivatives: highly potent and specific HIV-1 reverse transcriptase inhibitors” (J Med Chem, 1995)

Legend:
MT4 [1] = experiment: Compound was evaluated for the inhibition of HIV-1 induced CPE (HTLV-III B strain ) replication in MT-4 cells; assay type: functional, cell-based; conditions: Homo sapiens
Method in brief: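 HIV-1 strain HTLV-IIIB in MT-4 cells; EC50 = concentration giving 50% inhibition of virus-induced cytopathic effect; viable cells counted by MTT method.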

[2] = Selectivity index is the ratio of CC50 and EC50 in MT-4 cells.; assay type: functional, MT4
Method in brief: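 MT-4 cells; selectivity index = CC50 (MTT viability of mock-infected cells) divided by EC50 (inhibition of HIV-1-induced cytopathic effect).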

MT4 [3] = experiment: Cytotoxic concentration based on the reduction of viability of mock-infected cells; assay type: functional; conditions: Homo sapiens
Method in brief: (§1)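 Mock-infected MT-4 cells; viable cell number determined by MTT method; CC50 = concentration giving 50% reduction of viability.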

MT4 [4] = experiment: Compound was evaluated for the inhibition of HIV-1 induced CPE (HTLV-III B strain ) replication in MT-4 cells.; assay type: functional, cell-based; conditions: Homo sapiens
Method in brief: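 HTLV-IIIB strain of HIV-1 in MT-4 cells; activity read as inhibition of virus-induced cytopathic effect, viable cells counted by MTT method; EC50 is the 50% effective concentration.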

[5] = Selectivity index is the ratio of CC50 and EC50 MT-4 cells.; assay type: functional, MT4
Method in brief: (§2)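 HIV-1 strain HTLV-IIIB in MT-4 cells. EC50 is 50% inhibition of virus-induced cytopathic effect. CC50 is 50% loss of viability in mock-infected cells. Viable cells were counted by the MTT method. Index = CC50/EC50.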

MT4 [6] = experiment: Cytotoxic concentration based on the reduction of viability of mock-infected MT-4 cells.; assay type: functional; conditions: Homo sapiens; method in brief: as §1
MT4 [7] = experiment: Selectivity index is the ratio of CC50 and EC50 in MT-4 cells; assay type: functional, Homo sapiens; method in brief: as §2
Homo sapiens [8] = species on record: Homo sapiens; experiment: (§3) Selectivity index is the ratio of CC50 and EC50 in peripheral blood lymphocytes (PBL).; assay type: functional
Method in brief: (§4)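 HIV-1 strain HTLV-IIIB in peripheral blood lymphocytes. EC50 is 50% reduction of p24 antigen in culture supernatant. CC50 is 50% loss of viability in mock-infected cells, with viable cells counted by MTT. Index = CC50/EC50.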

Homo sapiens [9] = species on record: Homo sapiens; experiment: Cytotoxic concentration based on the reduction of viability of mock-infected peripheral blood lymphocytes (PBL).; assay type: functional
Method in brief: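 Mock-infected peripheral blood lymphocytes; CC50 = concentration giving 50% reduction in viability, viable cells measured by MTT method.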

MT4 [10] = experiment: Cytotoxic concentration based on the reduction of viability of mock-infected MT-4 cells; assay type: functional; conditions: Homo sapiens; method in brief: as §1
MT4 [11] = experiment: Compound was evaluated for the inhibition of HIV-2 induced CPE (LAV-2EHO strain ) replication in MT-4 cells; assay type: functional, cell-based; conditions: Homo sapiens
Homo sapiens [12] = species on record: Homo sapiens; experiment: Compound was evaluated for the inhibition of HIV-1 (HTLV-III B strain ) replication in peripheral blood lymphocytes (PBL), measured as p24 antigen reduction.
[13] = as §3; assay type: functional; method in brief: as §4
Homo sapiens [14] = species on record: Homo sapiens; experiment: Cytotoxic concentration based on the reduction of viability of mock-infected peripheral blood lymphocytes (PBL); assay type: functional
Method in brief: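 Mock-infected peripheral blood lymphocytes; viable cell number determined by MTT method; CC50 is the concentration giving 50% reduction of viability.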

| SMILES | EC50 (MT4 [1]) | Selectivity index [2] | CC50 (MT4 [3]) | other results |
| --- | --- | --- | --- | --- |
| CN(C)C(=O)Oc1nsnc1-c1ccccc1Cl | 0.32 µM | 503 | 161 µM |  |
| Cc1nsnc1OC(=O)N(C)C | > 535 µM | <1 | 535 µM |  |
| CN(C)C(=O)Oc1nsnc1-c1ccccc1 | 23 µM | 8 | 183 µM |  |
| Oc1nsnc1-c1c(Cl)cccc1Cl |  | <1 | 221 µM | EC50 (MT4 [4]): 212 µM |
| CCCN(C)C(=O)Oc1nsnc1-c1c(Cl)cccc1Cl | 0.013 µM |  |  | Selectivity index [5]: 10077; CC50 (MT4 [6]): 131 µM; Selectivity index (MT4 [7]): <1; Selectivity index (Homo sapiens [8]): 37500; CC50 (Homo sapiens [9]): 150 µM; CC50 (MT4 [10]): 131 µM; EC50 (MT4 [11]): > 131 µM |
| CCN(C)C(=O)Oc1nsnc1-c1c(Cl)cccc1Cl | 0.039 µM | 3487 | 136 µM |  |
| CN(C)C(=O)Oc1nsnc1-c1c(Cl)cccc1Cl | 0.24 µM | 604 | 145 µM |  |
| CN(C)C(=O)Oc1cnsn1 | > 560 µM | <1 | 560 µM |  |
| CCCCN(C)C(=O)Oc1nsnc1-c1c(Cl)cccc1Cl | 0.039 µM | 744 | 29 µM |  |
| CCCCCCN(C)C(=O)Oc1nsnc1-c1c(Cl)cccc1Cl | 0.1 µM | 160 | 16 µM |  |
| CC(=O)c1ccc(C)cc1NC(C(N)=O)c1c(Cl)cccc1Cl (centres undefined) [LOVIRIDE] | 0.006 µM | 22833 | 137 µM | EC50 (Homo sapiens [12]): 0.11 µM; Selectivity index [13]: 436; CC50 (Homo sapiens [14]): 48 µM |
| Cc1ccnc2c1NC(=O)c1cccnc1N2C1CC1 [NEVIRAPINE] | 0.073 µM | 3973 | 290 µM |  |
| Cc1cn([C@H]2C[C@H](N=[N+]=[N-])[C@@H](CO)O2)c(=O)[nH]c1=O [ZIDOVUDINE] | 0.004 µM |  | 3.2 µM | EC50 (Homo sapiens [12]): 0.003 µM; Selectivity index [13]: 27667; CC50 (Homo sapiens [14]): 83 µM |
